Source: ChEMBL document CHEMBL5126501, “Therapeutic potential for coxibs-nitric oxide releasing hybrids in cystic fibrosis” (Eur J Med Chem, 2021)

Columns and labels:
[1] = biological target: T1, Prostaglandin G/H synthase 1 (Ovis aries, UniProt P05979); test: Inhibition of ovine COX-1 assessed as […] production using arachidonic acid as substrate preincubated for 10 mins followed by substrate addition and measured after 2 mins by enzyme immunoassay
T1 sequence (P05979 whole entry): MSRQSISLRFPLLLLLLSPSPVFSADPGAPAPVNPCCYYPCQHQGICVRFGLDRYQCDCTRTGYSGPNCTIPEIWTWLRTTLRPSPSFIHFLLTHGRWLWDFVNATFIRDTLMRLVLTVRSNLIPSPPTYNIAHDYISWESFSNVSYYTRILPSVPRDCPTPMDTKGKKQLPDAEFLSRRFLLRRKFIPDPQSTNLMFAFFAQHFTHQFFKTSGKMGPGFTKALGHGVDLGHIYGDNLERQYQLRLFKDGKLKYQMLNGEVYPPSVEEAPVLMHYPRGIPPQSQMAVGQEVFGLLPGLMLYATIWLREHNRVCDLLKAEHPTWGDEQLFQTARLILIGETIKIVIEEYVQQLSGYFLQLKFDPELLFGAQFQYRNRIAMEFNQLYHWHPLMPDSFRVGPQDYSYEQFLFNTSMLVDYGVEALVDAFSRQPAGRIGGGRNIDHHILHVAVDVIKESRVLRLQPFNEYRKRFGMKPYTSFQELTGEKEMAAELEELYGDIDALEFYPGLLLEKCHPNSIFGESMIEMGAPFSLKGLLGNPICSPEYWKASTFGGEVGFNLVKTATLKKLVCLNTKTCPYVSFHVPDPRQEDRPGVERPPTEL
In short: (§1)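 PGE2 production was measured with test compound and compared with control samples to give % inhibition. Values are means of n = 3 experiments. IC50 was obtained by fitting a sigmoidal dose–response equation with variable slope.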

Mus musculus [2] = test: Analgesic activity against acetic acid induced mouse model assessed as number of writhes at 5 mg/kg, po measured after 30 mins by abdominal constriction test; type: functional; details: 0.5 h
Aorta [3] = test: Vasorelaxant activity in KCl induced normotensive Wistar rat endothelium-denuded aortic rings contraction assessed as maximal vasorelaxing response at 10 uM relative to control; type: functional
In short: (§2)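 Rat aortic rings were precontracted with KCl. Vasorelaxing efficacy (Emax) is the % reversal of the KCl-induced vasoconstriction. Potency is pIC50, the −log of the molar concentration giving 50% of Emax. ODQ was used to check for NO dependence.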

Mus musculus [4] = test: Analgesic activity against acetic acid induced mouse model assessed as number of writhes at 20 mg/kg, po measured after 30 mins by abdominal constriction test; type: functional; details: 0.5 h
In short: (§3)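 Mice were dosed orally, with carboxymethylcellulose (CMC) as vehicle, 30 min before an acetic acid (0.6%) challenge. Abdominal constrictions (writhes) were counted. Values are means of at least seven mice, and percent writhing reduction is relative to vehicle-treated mice. Statistics were P<0.05 and P<0.01 versus vehicle.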

Aorta [5] = test: Vasorelaxant activity in KCl induced normotensive Wistar rat endothelium-denuded aortic rings contraction assessed as decrease in contractile tone; type: functional, tissue-based; in short: as §2
Mus musculus [6] = test: Analgesic activity against acetic acid induced mouse model assessed as number of writhes at 40 mg/kg, po measured after 30 mins by abdominal constriction test; type: functional; details: 0.5 h; in short: as §3
Mus musculus [7] = test: Analgesic activity against acetic acid induced mouse model assessed as reduction in writhing at 20 mg/kg, po by abdominal constriction test; type: functional; set-up: scale not given: the % may be the effect or the level left; in short: as §3
Mus musculus [8] = test: Analgesic activity against acetic acid induced mouse model assessed as number of writhes at 10 mg/kg, po measured after 30 mins by abdominal constriction test; type: functional; details: 0.5 h; in short: as §3
Mus musculus [9] = test: Analgesic activity against acetic acid induced mouse model assessed as reduction in writhing at 40 mg/kg, po by abdominal constriction test; type: functional; set-up: scale not given: the % may be the effect or the level left; in short: as §3
Mus musculus [10] = test: Analgesic activity against acetic acid induced mouse model assessed as reduction in writhing at 10 mg/kg, po by abdominal constriction test; type: functional; set-up: scale not given: the % may be the effect or the level left; in short: as §3
Mus musculus [11] = test: Analgesic activity against acetic acid induced mouse model assessed as reduction in writhing at 5 mg/kg, po by abdominal constriction test; type: functional; set-up: scale not given: the % may be the effect or the level left
[12] = biological target: T2, Prostaglandin G/H synthase 2 (Homo sapiens) (UniProt P35354); test: Inhibition of human recombinant COX-2 assessed as […] production at 10 uM using arachidonic acid as substrate preincubated for 10 mins followed by substrate addition and measured after 2 mins by enzyme immunoassay relative to control; details: time 12.0 min; in short: as §1
T2 sequence (whole entry): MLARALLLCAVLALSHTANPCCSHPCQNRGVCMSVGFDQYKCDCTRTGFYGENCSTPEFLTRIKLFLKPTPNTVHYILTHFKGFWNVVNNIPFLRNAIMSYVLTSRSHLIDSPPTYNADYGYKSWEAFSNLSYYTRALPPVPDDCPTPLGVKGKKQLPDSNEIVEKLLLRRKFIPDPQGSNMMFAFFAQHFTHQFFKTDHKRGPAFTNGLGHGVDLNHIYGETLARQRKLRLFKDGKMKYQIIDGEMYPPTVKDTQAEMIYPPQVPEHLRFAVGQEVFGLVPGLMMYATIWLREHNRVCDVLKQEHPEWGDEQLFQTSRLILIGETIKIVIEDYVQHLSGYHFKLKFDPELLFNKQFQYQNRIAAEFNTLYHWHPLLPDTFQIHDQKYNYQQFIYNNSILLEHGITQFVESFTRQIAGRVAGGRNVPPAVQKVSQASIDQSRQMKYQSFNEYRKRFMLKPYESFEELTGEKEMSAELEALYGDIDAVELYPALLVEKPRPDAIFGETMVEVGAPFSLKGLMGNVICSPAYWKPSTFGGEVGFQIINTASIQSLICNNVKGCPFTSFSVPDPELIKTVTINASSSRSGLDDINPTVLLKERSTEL

Liver [13] = test: NO releasing activity in rat liver homogenate assessed as nitrite formation measured after 120 mins; type: ADME, tissue-based; details: tissue homogenate, 2 h
In short: (§4)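 Compounds were incubated in rat liver homogenate. Inorganic nitrite and nitrate, the stable NO metabolites, were quantified over time, with the reading taken at 120 min of incubation.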

Liver [14] = test: NO releasing activity in rat liver homogenate assessed as nitrate formation measured after 120 mins; type: ADME, tissue-based; details: tissue homogenate, 2 h; in short: as §4
Mus musculus [15] = test: Analgesic activity against acetic acid induced mouse model assessed as number of writhes at 3 mg/kg, po measured after 30 mins by abdominal constriction test; type: functional; details: 0.5 h; in short: as §3
Mus musculus [16] = test: Analgesic activity against acetic acid induced mouse model assessed as reduction in writhing at 1 mg/kg, po by abdominal constriction test; type: functional; set-up: scale not given: the % may be the effect or the level left; in short: as §3
Mus musculus [17] = test: Analgesic activity against acetic acid induced mouse model assessed as reduction in writhing at 3 mg/kg, po by abdominal constriction test; type: functional; set-up: scale not given: the % may be the effect or the level left; in short: as §3
Mus musculus [18] = test: Analgesic activity against acetic acid induced mouse model assessed as number of writhes at 1 mg/kg, po measured after 30 mins by abdominal constriction test; type: functional; details: 0.5 h; in short: as §3

IC50 [1] [µM]	IC50 (Aorta [5]) [µM]	inhibition [12] [%]	SMILES	Emax at 10 µM (Aorta [3]) [%]	Activity (Mus musculus [8])	Activity (Mus musculus [10]) [%]	further results
–	–	15	Cc1c(CC(=O)NCCO)cc(-c2ccc(S(N)(=O)=O)cc2)n1-c1cccc(F)c1	–	–	–	–
> 10	3.24	45	Cc1c(CC(=O)NCCO[N+](=O)[O-])cc(-c2ccc(S(N)(=O)=O)cc2)n1-c1cccc(F)c1	67.5	16.7	50.3	Activity (Mus musculus [15]): 19.4; Activity (Mus musculus [16]): 35.1%; Activity (Mus musculus [17]): 42.3%; Activity (Mus musculus [18]): 21.8

The remaining lines, values behind:

SMILES	IC50 [1] [µM]	IC50 (Aorta [5]) [µM]	inhibition [12] [%]	Emax at 10 µM (Aorta [3]) [%]	Activity (Mus musculus [8])	Activity (Mus musculus [10]) [%]	further results
Cc1c(CC(=O)NCCO[N+](=O)[O-])cc(-c2ccc(S(N)(=O)=O)cc2)n1-c1ccc(F)cc1	> 10	1.51	16	74.9	18.5	44.9	Activity (Mus musculus [2]): 26.7; Activity (Mus musculus [4]): 15.8; Activity (Mus musculus [6]): 16.7; Activity (Mus musculus [7]): 53%; Activity (Mus musculus [9]): 50.3%; Activity (Mus musculus [11]): 20.5%
COc1ccc2cc([C@H](C)C(=O)OCCCCO[N+](=O)[O-])ccc2c1 [NAPROXCINOD]	–	–	–	–	–	–	Activity (Liver [13]): 28 µM; Activity (Liver [14]): 340.1 µM
Cc1c(CC(=O)NCCO)cc(-c2ccc(S(N)(=O)=O)cc2)n1-c1ccc(F)cc1	–	–	18	–	–	–	–
